# Calls of active or inactive are those of the source. No cut-off for these calls is given here.
# How the values were obtained:
# [1] = AUC (0 to infinity) in Sprague-Dawley rat at 1 mg/kg, iv measured upto 24 hrs by LC-MS/MS analysis; format: ADME, organism-based; parameters: route intravenous, dose 1 mg/kg, time <=24; conditions: in vivo
# Method in brief: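 Female Sprague-Dawley rats (n = 4 per route), fasted overnight; 1 mg/kg oral (0.25% CMC) or i.v. tail-vein bolus (DMSO-PEG400-ethanol-water). Plasma was sampled to 24 h and assayed by LC-MS/MS (0.5-200 ng/mL). Non-compartmental AUC0-∞ = AUC0-t + Clast/kel; mean ± S.D.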
# [2] = Acute toxicity in Swiss albino mouse assessed as tissue protein level at 5 mg/kg, po measured after 7 days (reference value: 0.029 +/- 0.004 mg/ml); format: organism-based; conditions: in vivo, 168 h, time 7 day
# [3] = Acute toxicity in Swiss albino mouse assessed as eosinophil count at 50 mg/kg, po measured after 7 days (reference value: 6.34 +/- 1.04 %); format: organism-based; conditions: in vivo, 168 h, time 7 day
# [4] = Acute toxicity in Swiss albino mouse assessed as malondialdehyde level at 1000 mg/kg, po measured after 7 days (reference value: 0.14 +/- 0.01 nM/mg); format: organism-based; conditions: in vivo, 168 h, time 7 day
# [5] = Cmax in Sprague-Dawley rat at 1 mg/kg, po measured upto 24 hrs by LC-MS/MS analysis; format: ADME, organism-based; parameters: route oral, dose 1 mg/kg, time <=24; conditions: in vivo
# Method in brief: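 Female Sprague-Dawley rats (n = 4), fasted overnight 12–14 h, dosed orally at 1 mg kg-1 as a 0.25% CMC suspension and fed 3 h post-dose. Retro-orbital blood was taken from 0.25 to 24 h. Plasma was hexane-extracted and assayed by LC-MS/MS. Cmax and Tmax were read from the data; other parameters came from non-compartmental analysis. Mean ± S.D.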
# [6] = Acute toxicity in Swiss albino mouse assessed as relative liver weight at 1000 mg/kg, po measured after 7 days (reference value: 6.81 +/- 2.14 %); format: organism-based; conditions: in vivo, 168 h, time 7 day
# [7] = Acute toxicity in Swiss albino mouse assessed as triglycerides level at 50 mg/kg, po measured after 7 days (reference value: 58.51 +/- 10.82 mg/dL); format: organism-based; conditions: in vivo, 168 h, time 7 day
# [8] = Acute toxicity in Swiss albino mouse assessed as relative lung weight at 300 mg/kg, po measured after 7 days (reference value: 0.70 +/- 0.08 %); format: organism-based; conditions: in vivo, 168 h, time 7 day
# [9] = Acute toxicity in Swiss albino mouse assessed as absolute heart weight at 1000 mg/kg, po measured after 7 days (reference value: 0.12 g); format: organism-based; conditions: in vivo, 168 h, time 7 day
# [10] = Acute toxicity in Swiss albino mouse assessed as body weight at 300 mg/kg, po measured on day 7 (reference value: 22.75 +/- 0.38 g); format: organism-based; conditions: in vivo, 168 h, time 7 day
# [11] = Acute toxicity in Swiss albino mouse assessed as absolute liver weight at 1000 mg/kg, po measured after 7 days (reference value: 1.11 +/- 0.04 g); format: organism-based; conditions: in vivo, 168 h, time 7 day
# [12] = Acute toxicity in Swiss albino mouse assessed as ALKP level at 1000 mg/kg, po measured after 7 days (reference value: 379.25 +/- 27.08 U/L); format: organism-based; conditions: in vivo, 168 h, time 7 day
# [13] = Acute toxicity in Swiss albino mouse assessed as reduced GSH level at 50 mg/kg, po measured after 7 days (reference value: 18.20 +/- 1.56 ug/mg of protein); format: organism-based; conditions: in vivo, 168 h, time 7 day
# [14] = Acute toxicity in Swiss albino mouse assessed as haemoglobin level at 50 mg/kg, po measured after 7 days (reference value: 10.86 +/- 0.87 g/dL); format: organism-based; conditions: in vivo, 168 h, time 7 day
# [15] = Acute toxicity in Swiss albino mouse assessed as WBC count per thousand/mm3 at 50 mg/kg, po measured after 7 days (reference value: 6.84 +/- 0.83 /mm3); format: organism-based; conditions: in vivo, 168 h, time 7 day
# [16] = Acute toxicity in Swiss albino mouse assessed as malondialdehyde level at 5 mg/kg, po measured after 7 days (reference value: 0.14 +/- 0.01 nM/mg); format: organism-based; conditions: in vivo, 168 h, time 7 day
# [17] = Acute toxicity in Swiss albino mouse assessed as monocyte count at 1000 mg/kg, po measured after 7 days (reference value: 12.58 +/- 2.86 %); format: organism-based; conditions: in vivo, 168 h, time 7 day
# [18] = Acute toxicity in Swiss albino mouse assessed as relative brain weight at 50 mg/kg, po measured after 7 days (reference value: 1.63 +/- 0.13 %); format: organism-based; conditions: in vivo, 168 h, time 7 day
# [19] = Oral bioavailability in Sprague-Dawley rat at 1 mg/kg measured upto 24 hrs by LC-MS/MS analysis; format: ADME, organism-based; conditions: in vivo
# Method in brief: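 Oral (1 mg kg-1, 0.25% CMC) and i.v. (1 mg kg-1 bolus) groups of female SD rats, n = 4 each, sampled to 24 h and assayed by plasma LC-MS/MS. AUC0-∞ = AUC0-t + Clast/kel. %F = (AUC oral × dose i.v.)/(AUC i.v. × dose oral) × 100.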
# [20] = Acute toxicity in Swiss albino mouse assessed as albumin level at 5 mg/kg, po measured after 7 days (reference value: 3.24 +/- 0.30 g/dL); format: organism-based; conditions: in vivo, 168 h, time 7 day
# [21] = Acute toxicity in Swiss albino mouse assessed as relative kidney weight at 50 mg/kg, po measured after 7 days (reference value: 1.25 +/- 0.08 %); format: organism-based; conditions: in vivo, 168 h, time 7 day
# [22] = Acute toxicity in Swiss albino mouse assessed as relative liver weight at 50 mg/kg, po measured after 7 days (reference value: 6.81 +/- 2.14 %); format: organism-based; conditions: in vivo, 168 h, time 7 day
# [23] = Acute toxicity in Swiss albino mouse assessed as malondialdehyde level at 50 mg/kg, po measured after 7 days (reference value: 0.14 +/- 0.01 nM/mg); format: organism-based; conditions: in vivo, 168 h, time 7 day
# [24] = Acute toxicity in Swiss albino mouse assessed as relative kidney weight at 1000 mg/kg, po measured after 7 days (reference value: 1.25 +/- 0.08 %); format: organism-based; conditions: in vivo, 168 h, time 7 day
# [25] = Acute toxicity in Swiss albino mouse assessed as absolute lung weight at 300 mg/kg, po measured after 7 days (reference value: 0.16 +/- 0.01 g); format: organism-based; conditions: in vivo, 168 h, time 7 day
# [26] = Acute toxicity in Swiss albino mouse assessed as relative heart weight at 1000 mg/kg, po measured after 7 days (reference value: 0.51 +/- 0.02 %); format: organism-based; conditions: in vivo, 168 h, time 7 day
# [27] = Acute toxicity in Swiss albino mouse assessed as body weight at 50 mg/kg, po observed on day 1 (reference value: 20.38 +/- 0.24 g); format: organism-based; conditions: in vivo, 24 h, time 1 day
# [28] = Acute toxicity in Swiss albino mouse assessed as creatinine level at 1000 mg/kg, po measured after 7 days (reference value: 0.97 +/- 0.07 mg/dL); format: organism-based; conditions: in vivo, 168 h, time 7 day
# [29] = test system: Calvarial osteoblast; assay: Induction of osteoblast differentiation in mouse calvarial osteoblast assessed as increase in collagen type 1 mRNA expression at 1 pM incubated for 24 and 48 hrs by qPCR analysis; format: functional, cell-based
# Method in brief: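 Calvarial osteoblasts were treated at 1 pM for 24 and 48 h. Total RNA was extracted with TRIzol, and cDNA was made from 2 µg RNA. qPCR ran 40 cycles for BMP-2, RUNX-2, OCN and collagen type 1, with normalization to GAPDH. Mean ± SEM of three independent experiments.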
# [30] = Acute toxicity in Swiss albino mouse assessed as absolute liver weight at 50 mg/kg, po measured after 7 days (reference value: 1.11 +/- 0.04 g); format: organism-based; conditions: in vivo, 168 h, time 7 day
# [31] = Acute toxicity in Swiss albino mouse assessed as SGOT level at 50 mg/kg, po measured after 7 days (reference value: 31.99 +/- 3.37 U/L); format: organism-based; conditions: in vivo, 168 h, time 7 day
smiles,measurement,setting,value
CCCCN(C)C(=O)CCCCOc1ccc([C@H]2c3ccc(OC)cc3OC(C)(C)[C@@H]2c2ccccc2)cc1,AUC(0-inf),[1],906 ng·h/mL
same,Activity,[2],0.035 mg/mL
same,Activity,[3],6.99%
same,Activity,[4],0.16 nM/mg
same,Cmax,[5],38.9 ng/mL
same,Activity,[6],5.28%
same,Activity,[7],83.78 mg/dL
same,Activity,[8],0.73%
same,Activity,[9],0.12 g
same,Activity,[10],23.31 g
same,Activity,[11],1.07 g
same,Activity,[12],378.12 U/L
same,Activity,[13],15 µg/mg
same,Activity,[14],13.14 g/dL
same,Activity,[15],5.69 /mm3
same,Activity,[16],0.14 nM/mg
same,Activity,[17],12.27%
same,Activity,[18],1.54%
same,bioavailability,[19],13.2%
same,Activity,[20],3.97 g/dL
same,Activity,[21],1.09%
same,Activity,[22],5.17%
same,Activity,[23],0.14 nM/mg
same,Activity,[24],1.44%
same,Activity,[25],0.17 g
same,Activity,[26],0.57%
same,Activity,[27],20.38 g
same,Activity,[28],0.69 mg/dL
same,Activity,[29],Active
same,Activity,[30],1.23 g
same,Activity,[31],40.13 U/L

# Reference: ChEMBL document CHEMBL4680077, “Differentiation of skeletal osteogenic progenitor cells to osteoblasts with 3,4-diarylbenzopyran based amide derivatives: Novel osteogenic agents” (Eur J Med Chem, 2016)
